The results in this text go back to PMC3139720 (Proteins, 2011).

Numbering of substitutions follows the chain as printed. Names and notes keep the numbering of the source. Values joined by “and” are separate entries in the source; they are usually repeats but may differ in a detail not shown here. Identical values can stand only once. Like-named read-outs stand apart in the source and are kept apart here. Marks after values point to notes of the source that are not given here.

For data set [1] the following is noted: reaction of ABD with L-GSH; for Ea/R: Arrhenius fit.
The nature of data set [2]: Practical properties of thiol-reactive probes. Type of data set: physicochemical. Particulars: data not shown.
Another data set can be described thus: physchem. Particulars: apparent pKa of L-GSH.
Data set [3] in a line: Thermal unfolding monitored by circular dichroism at 222 nm. Particulars: pH 7, CD signal at 222 nm, fit of Eq. 1. The data set is classed as physicochemical. Summed up: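 His-tagged variants, Ni-affinity purified and buffer-exchanged. Protein at 3 μM in 25 mM potassium phosphate, 100 mM KCl, pH 7. CD signal at 222 nm recorded as a function of temperature. Apparent Tm obtained by fitting Eq. 1.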

A short description of data set [4]: fQCR: ABD labeling of a single buried cysteine over a temperature gradient. Type of data set: physicochemical. Summed up: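 Purified single-buried-cysteine variant at 5-10 μM in 25 mM potassium phosphate, 100 mM KCl, pH 7, with TCEP. Final ABD at least 10-fold over protein. Parallel reactions run across a gradient thermocycler and quenched after fixed Δt by rapid cooling or acid. Fluorescence relative to RFUmax (400-2000 μM ABD) gives fractional labeling. Probe-concentration slices test EX2. ΔCp fixed at 3.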

Data set [5] in a line: fQCR ligand binding: RBP.A188C in absence and presence of D-ribose. Particulars: for Δ^apoGU: absence of ligand; for Tm / ΔHm: free energy profile; for Kd: ligand ribose, from ΔΔGU (Eq. 17). Put shortly:
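RBP.A188C at 5 μM with 400 μM ABD and 50 μM TCEP (final) in 25 mM potassium phosphate, 100 mM KCl, pH 7, without or with 20 μM ligand. Samples incubated 10 min across a gradient thermocycler, then fluorescence read at 30°C (ex 405, em 465 nm). Fractional labeling converted to free-energy profiles. KD derived versus temperature and free ligand concentration via Eq. 17.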

The mark [6] stands for this setting: absence of ribose (Fig. 6B inset).
Setting [7] is: presence of 20 μM ribose (Fig. 6B inset).
Setting [8] is: Δt 300 s, [ABD] 500 μM, PHERAstar FS microplate reader (Fig. 7).

Consider `NS(=O)(=O)c1ccc(F)c2nonc12` [ABD, 4-(aminosulfonyl)-7-fluoro-2,1,3-benzoxadiazole], for which the “lnA, average value and standard error” value in data set [1] (over pH 6-8.5) turned out to be 27.3 ± 0.3. In addition, the Ea/R is on record as -9300 ± 200 K in data set [1] (pH 6 (by order of symbols)), -8300 ± 200 K in data set [1] (pH 7 (by order of symbols)), -7800 ± 200 K in data set [1] (pH 8 (by order of symbols)) and -7400 ± 200 K in data set [1] (pH 8.5 (by order of symbols)).
As to `CCN(CC)c1ccc2c(C)c(-c3ccc(N4C(=O)C=CC4=O)cc3)c(=O)oc2c1` [CPM, N-[4-(7-diethylamino-4-methyl-3-coumarinyl)phenyl]maleimide], in data set [2], the solubility result is recorded as “limited” and the spontaneous hydrolysis result is “high rate of spontaneous hydrolysis that is strongly temperature dependent”.
In the case of `N[C@@H](CCC(=O)N[C@@H](CS)C(=O)NCC(=O)O)C(=O)O` [L-GSH, reduced glutathione], in the data set “physchem”, the pKa was determined as 8.03 ± 0.01.

B1: RBP.L61C: E. coli ribose-binding protein variant engineered to contain a single, buried cysteine (L61C), C-terminal … tag (protein, UniProt P02925 26-296, looked up, variant L61C)
Ribose import binding protein …: KDTIALVVSTLNNPFFVSLKDGAQKEADKLGYNLVVLDSQNNPAKELANVQDLTVRGTKICLINPTDSDAVGNAVKMANQANIPVITLDRQATKGEVVSHIASDNVLGGKIAGDYIAKKAGEGAKVIELQGIAGTSAARERGEGFQQAVAAHKFNVLASQPADFDRIKGLNVMQNLLTAHPDVQAVFAQNDEMALGALRALQTAGKSDVMVVGFDGTPDGEKAVNDGKLAATIAQLPDQIGAKGVETADKVLKGEKVQAKYPVDLKLVVKQ
modifications: C-terminal … tag
As to B1, the “apparent Tm” value in data set [3] amounted to 53 ± 1 °C. Also, the Tm in data set [4] (summary line, quantified graphically) was 53 ± 1 ^c °C; in data set [4] (Δt 300 s, [ABD] 400 μM, quantified graphically (non-EX2)) it was 53 ± 1 ^c °C; in data set [4] (Δt 300 s, [ABD] 600 μM, quantified graphically (non-EX2)), 53 ± 1 ^c °C; in data set [4] (Δt 300 s, [ABD] 800 μM, quantified graphically (non-EX2)), 53 ± 1 ^c °C; in data set [4] (Δt 300 s, [ABD] 1200 μM, quantified graphically (non-EX2)) it was 53 ± 1 ^c °C. For the same molecule, the “~kclose at Tm” value in data set [4] (Δt 300 s, [ABD] 100 μM) is on record as < 2 × 10^-2 ^e s^-1; in data set [4] (Δt 300 s, [ABD] 200 μM) it was < 2 × 10^-2 ^e s^-1; in data set [4] (Δt 300 s, [ABD] 400 μM), < 2 × 10^-2 ^e s^-1; in data set [4] (Δt 300 s, [ABD] 600 μM), < 2 × 10^-2 ^e s^-1; in data set [4] (Δt 300 s, [ABD] 800 μM), < 2 × 10^-2 ^e s^-1; in data set [4] (Δt 300 s, [ABD] 1200 μM), < 2 × 10^-2 ^e s^-1.

B2: RBP.A188C: E. coli ribose-binding protein variant engineered to contain a single, buried cysteine (A188C), C-terminal … tag (protein, UniProt P02925 26-296, looked up, variant A188C)
Ribose import binding protein …: B1 Ribose import binding protein … with C61L, A188C
modifications: C-terminal … tag
As to B2, in data set [3], the “apparent Tm” value is 56 ± 1 °C. The “Δ^apoGU” value in data set [5] (46 °C) worked out at 3.7 kcal/mol; in data set [5] (48 °C) it was 3.0 kcal/mol; in data set [5] (50 °C), 2.3 kcal/mol; in data set [5] (52 °C), 1.6 kcal/mol; in data set [5] (54 °C), 0.9 kcal/mol; in data set [5] (56 °C) it was 0.1 kcal/mol. Besides, the Tm in data set [5] (setting [6]) is 57 ± 1 °C; in data set [5] (setting [7]) it was 59 ± 1 °C; in data set [4] (Δt 300 s, [ABD] 200 μM), 56 ± 1 °C; in data set [4] (setting [8]), 56 ± 1 ^f °C; in data set [4] (Δt 600 s, [ABD] 200 μM), 56 ± 1 °C; in data set [4] (Δt 600 s, [ABD] 400 μM) it was 56 ± 1 °C. The Tm in data set [4] (Δt 600 s, [ABD] 1200 μM) stood at 58 ± 1 °C; in data set [4] (Δt 600 s, [ABD] 1600 μM), 58 ± 1 °C. In addition, the ΔHm was 138 ± 1 kcal/mol in data set [5] (setting [6]); 160 ± 8 kcal/mol in data set [5] (setting [7]); 123 ± 16 ^f kcal/mol and 112 ± 5 ^f kcal/mol in data set [4] (setting [8]); 121 ± 4 kcal/mol in data set [4] (Δt 300 s, [ABD] 800 μM, ΔCp fixed at 3); 117 ± 8 kcal/mol in data set [4] (Δt 300 s, [ABD] 1600 μM, ΔCp fixed at 3); 128 ± 3 kcal/mol in data set [4] (Δt 600 s, [ABD] 800 μM, ΔCp fixed at 3). In addition, the ΔHm in data set [4] (Δt 600 s, [ABD] 1200 μM, ΔCp fixed at 3) stood at 125 ± 5 kcal/mol; in data set [4] (Δt 600 s, [ABD] 1600 μM, ΔCp fixed at 3), 121 ± 4 kcal/mol. The Kd in data set [5] (46 °C) is 1200 nM; in data set [5] (48 °C) it was 1400 nM; in data set [5] (50 °C), 1700 nM; in data set [5] (52 °C), 2000 nM; in data set [5] (54 °C) it was 2300 nM; in data set [5] (56 °C), 2700 nM. Also, the Ea/R in data set [4] (average value) was -8140 ^a K; in data set [4] (Δt 300 s, [ABD] 200 μM, pH 7) it was -8163 ± 6 K; in data set [4] (Δt 300 s, [ABD] 400 μM, pH 7), -8110 ± 14 K. The “~kclose at Tm” value was around 0.04 s⁻¹ in data set [4] (Δt 300 s, [ABD] 1600 μM); around 0.04 s⁻¹ in data set [4] (Δt 600 s, [ABD] 1200 μM); around 0.04 s⁻¹ in data set [4] (Δt 600 s, [ABD] 1600 μM).
